Experiments:
[1] = Cytotoxicity against human CEM-SS cells assessed as cell viability by XTT assay; format: cell-based
How it was run: (§1)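 EC50 is the concentration that reduces virus replication by 50%. CC50 is the concentration giving 50% loss of viability in uninfected cells. Both are calculated by linear regression analysis. The selectivity index is CC50 divided by EC50.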

[2] = system: Human immunodeficiency virus 1; experiment: Antiviral activity against Human immunodeficiency virus 1 infected in human CEM-SS cells assessed as virus induced cytopathic effects; format: functional, organism-based; conditions: Human immunodeficiency virus 1, CEM-SS; how it was run: as §1
[3] = Selectivity index, ratio of CC50 for human CEM-SS cells to EC50 for Human immunodeficiency virus 1 infected in human CEM-SS cells; format: toxicity, cell-based; conditions: read-out: Ratio CC50/EC50; how it was run: as §1
Human gammaherpesvirus 4 = experiment: Antiviral activity against Epstein-Barr virus infected in human Akata cells assessed as virus induced cytopathic effects by XTT assay; format: functional, organism-based; conditions: human gammaherpesvirus 4, Akata; how it was run: as §1
[4] = Cytotoxicity against human Akata cells assessed as cell viability by XTT assay; format: cell-based; how it was run: as §1
[5] = Selectivity index, ratio of CC50 for human Akata cells to EC50 for Epstein-Barr virus infected in human Akata cells; format: toxicity, cell-based; conditions: read-out: Ratio CC50/EC50; how it was run: as §1

SMILES	CC50 [1]	EC50 [2]	selectivity ratio [3]	EC50 (Human gammaherpesvirus 4)	CC50 [4]	selectivity ratio [5]
Cc1cc(C)cc(Cn2cc(Nc3ccccc3)c(=O)[nH]c2=O)c1	> 200 µM	11.9 µM	> 16.8	> 20 µM	96.2 µM	< 4.8
O=c1[nH]c(=O)n(Cc2cccc(Oc3ccccc3)c2)cc1Nc1ccccc1	> 100 µM	> 100 µM		2.3 µM	> 100 µM	> 43
O=c1[nH]c(=O)n(Cc2cccc(Cl)c2)cc1Nc1ccccc1				20 µM	> 100 µM	> 5
Cc1cccc(Cn2cc(Nc3ccccc3)c(=O)[nH]c2=O)c1	> 200 µM	44.7 µM	> 4.5	99.1 µM	> 100 µM	> 1
O=c1[nH]c(=O)n([C@H]2CO[C@@H](CO)O2)cc1I				0.033 µM	> 100 µM	> 3030
Cc1cn([C@H]2C[C@H](N=[N+]=[N-])[C@@H](CO)O2)c(=O)[nH]c1=O [ZIDOVUDINE]	> 1 µM	0.008 µM	> 125			
Cc1ccccc1Cn1cc(Nc2ccccc2)c(=O)[nH]c1=O	> 100 µM	> 100 µM		12 µM	> 100 µM	> 8.3
O=c1[nH]c(=O)n(Cc2ccccc2)cc1Nc1ccccc1	> 100 µM	> 100 µM				
Cc1ccc(Nc2cn(Cc3ccc(Cl)cc3Cl)c(=O)[nH]c2=O)cc1				43.3 µM	92.3 µM	2.1
O=c1[nH]c(=O)n(Cc2ccc(Cl)cc2Cl)cc1NCCc1ccccc1	> 100 µM	42.7 µM	> 2.34	67.2 µM	> 100 µM	> 1.5
O=c1[nH]c(=O)n(Cc2ccc(Cl)cc2Cl)cc1NCc1ccccc1	> 100 µM	54.6 µM	> 1.8	39.6 µM	96.3 µM	2.4
Cc1cc(C)cc(Cn2cc(NCc3ccccc3)c(=O)[nH]c2=O)c1	168 µM	9.5 µM	17.8			

Source: ChEMBL document CHEMBL1287718, “1-Benzyl derivatives of 5-(arylamino)uracils as anti-HIV-1 and anti-EBV agents” (Bioorg Med Chem, 2010)
